The list is not random: actives were taken first. Their share in the collection is about 1.9%.
LEDGF integ inh: blocks HIV-1 LEDGF/p75-dependent DNA integration; actives 0.64% (n = 370,000); TR-FRET IN-LEDGF/p75 DNA integration, Eu/Cy5; AID 743269; inhibition, % at 3.7 µM;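 active = inhibition above the screen-wide mean plus 3 SD, cut at about 13% in these data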;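 note: signal is the Cy5 over europium emission ratio at 671 and 618 nm; 0% = plate median of compound wells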
UHRF1 binding: UHRF1 methyl-DNA binding inhibition | Q96T88 | UHRF1 binding to methylated oligo, TR-FRET | inhibition, % at 4.4 µM | actives 0.75% (n = 370,000) | AID 687016;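 note: UHRF1 SRA domain binding a hemimethylated CpG hairpin DNA probe; 0% = median of test compound wells and 100% = reference inhibitor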
TDP2 inh: TDP2 (human) inhibition, absorbance primary screen. O95551. recombinant TDP2, T5PNP hydrolysis, p-nitrophenol absorbance 415 nm. inhibition, % at 12.8 µM. actives 0.34% (n = 370,000);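 active = inhibition above the mean of all tested compounds plus 3 SD, set per campaign, cut at about 25% in these data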;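 note: 0% = DMSO with enzyme and 100% = buffer with substrate but no TDP2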
Target sequence (O95551 whole entry, looked up): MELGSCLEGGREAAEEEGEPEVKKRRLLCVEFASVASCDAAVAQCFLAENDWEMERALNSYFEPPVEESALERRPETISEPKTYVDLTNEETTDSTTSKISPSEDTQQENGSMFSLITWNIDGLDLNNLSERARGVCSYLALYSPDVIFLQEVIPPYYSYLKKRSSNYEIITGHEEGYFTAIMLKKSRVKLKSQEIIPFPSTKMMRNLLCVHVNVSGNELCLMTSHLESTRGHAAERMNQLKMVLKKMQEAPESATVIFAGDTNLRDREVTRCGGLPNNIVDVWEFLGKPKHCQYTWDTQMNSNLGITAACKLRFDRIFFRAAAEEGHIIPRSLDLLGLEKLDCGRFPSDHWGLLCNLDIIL
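Test system: human TDP2 enzyme; Input: 120 nM TDP2 per well; Buffer or medium: Mg2+-containing Tris-HCl buffer, pH 7.5; Reagent: 5 mM T5PNP; Dosing: 12.8 µM single point, 1% DMSO; Incubation: reaction 2 h, 37 °C; Detection: p-Nitrophenol epi absorbance; Read-out: % inhibition relative to enzyme-containing and enzyme-free wells; Replicates: single well per compound.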
MBD2 DNA inh: blocks human MBD2 binding to methylated DNA; actives 0.31% (n = 370,000); TR-FRET, MBD2 binding to methylated oligonucleotide; Q9UBB5; inhibition, % at 4.4 µM; in the data active = inhibition above about 13%
DDE Tn6 FP inh: disrupts Tn6 cyclic peptide binding to fibrin D-Dimer-E complex. P02675. Fibrin DD(E) TRITC-Tn6 fluorescence polarization displacement. inhibition, % at 8.3 µM. actives 0.21% (n = 370,000);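 active = inhibition above a per-campaign cutoff: mean of compounds within control limits plus 3 SD, cut at about 15% in these data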;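 note: 0% = median of all compound wells on the plate and 100% = blocking peptide control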
DDE Tn7 FP inh: inhibitors of Tn7 peptide binding to human fibrin DD(E). FP displacement of FITC-Tn7 peptide from fibrin DD(E); 0% = median of compound wells per plate. AID 720508. inhibition, % at 8.3 µM. actives 0.13% (n = 370,000);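 active = inhibition above the mean of compounds falling within the control limits plus 3 SD of them, cut at about 14% in these data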;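 note: 0% = plate median of compound wells and 100% = 10 µM Aha-Tn7 peptide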
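Test system – human fibrin DD(E) · Times – 10 min preincubation, 3 h with tracer, room temperature · Detection – fluorescence polarization of the labelled Tn7 tracer · Measure – percent inhibition normalized to high-control wells · Benchmarks – high control wells with 10 µM unlabelled Aha-Tn7 peptide (full inhibition) · Repeats – singlicate testing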
UHRF1 DNA bind: inhibits human UHRF1 binding to methylated oligonucleotide, MBD2 counter-screen. shares compounds with MBD2 DNA inh. TR-FRET. inhibition, % at 4.4 µM. actives 25% (n = 1,000);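 note: UHRF1 SRA domain binding a labeled hemimethylated CpG hairpin DNA; 0% = vehicle only and 100% = reference inhibitor with vehicle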
MBD2 confirm: confirmation of human MBD2-DBD methylated oligonucleotide binding inhibitors. actives 26% (n = 1,000). shares compounds with MBD2 DNA inh. inhibition, % at 4.4 µM. TR-FRET MBD2-DBD binding to methylated oligonucleotide. AID 720531; in the data active = inhibition above about 14%
The depositor's hits bear a star. Cut-off read from the data, not from the text of the source, unless noted: active = inhibition above about 21%; inactive = the rest.

`O=C(COC(=O)c1c2c(nc3ccccc13)/C(=C/c1cccc([N+](=O)[O-])c1)CCC2)NC1CCS(=O)(=O)C1` (centres undefined) gave LEDGF integ inh 0, UHRF1 binding 3, TDP2 inh -1, MBD2 DNA inh 5, DDE Tn6 FP inh -5 and DDE Tn7 FP inh 7.
For CCN(CC)CCCNc1nc2cc(OC)c(OC)cc2c2nc(-c3ccccc3)nn12 the results were LEDGF integ inh 1, UHRF1 binding 35*, TDP2 inh 3, MBD2 DNA inh 35*, DDE Tn6 FP inh -18, DDE Tn7 FP inh -4, UHRF1 DNA bind 56* and MBD2 confirm 57*.
`C[C@@H]1CN([C@H](C)CO)C(=O)c2c(c3ccccc3n2C)-c2ccccc2CO[C@@H]1CN(C)C(=O)CCN(C)C` gave LEDGF integ inh -4, UHRF1 binding 2, TDP2 inh -2, MBD2 DNA inh -3, DDE Tn6 FP inh -8 and DDE Tn7 FP inh -8.
`CCc1ccccc1Nc1nc(N)nc(COC(=O)c2c(C)noc2C)n1` gave LEDGF integ inh 12, UHRF1 binding 23*, TDP2 inh 11, MBD2 DNA inh 14*, DDE Tn6 FP inh -1, DDE Tn7 FP inh 0, UHRF1 DNA bind 4 and MBD2 confirm 5.
`Cc1cc(Oc2ccc(-c3nnc(-c4ccccc4)o3)cc2[N+](=O)[O-])ccc1Cl` gave LEDGF integ inh 5, UHRF1 binding -1, TDP2 inh 6, MBD2 DNA inh -5, DDE Tn6 FP inh 1 and DDE Tn7 FP inh 4.
`COC(=O)c1ccc2nc(-c3ccccc3)c(Cc3cccc(Cl)c3)n2c1` gave LEDGF integ inh -1, UHRF1 binding 15, TDP2 inh 5, MBD2 DNA inh 8, DDE Tn6 FP inh 2 and DDE Tn7 FP inh 4.
For O=C(CCC(=O)c1cccs1)OCC(=O)c1ccccc1 the results were LEDGF integ inh -4, UHRF1 binding 0, TDP2 inh -5, MBD2 DNA inh 48*, DDE Tn6 FP inh 6, DDE Tn7 FP inh 4, UHRF1 DNA bind 4 and MBD2 confirm 1.
CC(C)Oc1ccc(CCC(=O)N/N=C/c2ccc3c(c2)OCO3)cc1 was read as LEDGF integ inh -3, UHRF1 binding -1, TDP2 inh -12, MBD2 DNA inh 2, DDE Tn6 FP inh -2 and DDE Tn7 FP inh 1.
`Cc1cc(CN2CCCC(CO)(Cc3cccc(Cl)c3)C2)n[nH]1` (centres undefined) gave LEDGF integ inh 4, UHRF1 binding 24*, TDP2 inh -9, MBD2 DNA inh 3, DDE Tn6 FP inh 6 and DDE Tn7 FP inh -8.
`COc1ccc(C(=O)NC2CCN(S(=O)(=O)c3ccccc3F)CC2)cc1` gave LEDGF integ inh -3, UHRF1 binding 3, TDP2 inh -2, MBD2 DNA inh -1, DDE Tn6 FP inh -5 and DDE Tn7 FP inh -8.
For Cc1ccc(-c2nc3s/c(=C\c4ccco4)c(=O)n3n2)cc1 the results were LEDGF integ inh 12, UHRF1 binding 30*, TDP2 inh -4, MBD2 DNA inh 15*, DDE Tn6 FP inh -9, DDE Tn7 FP inh -6, UHRF1 DNA bind 12 and MBD2 confirm 5.
`O=C(c1c[nH]c2ccc(F)cc2c1=O)N1CCCCCC1` gave LEDGF integ inh 2, UHRF1 binding -3, TDP2 inh 7, MBD2 DNA inh 4, DDE Tn6 FP inh -4 and DDE Tn7 FP inh -1.
CC(=O)Nc1ccc(S(=O)(=O)N(C)CC(=O)N/N=C/c2cccc(O)c2)cc1 was read as LEDGF integ inh 3, UHRF1 binding 0, TDP2 inh 0, MBD2 DNA inh -2, DDE Tn6 FP inh 3 and DDE Tn7 FP inh 1.
CC[C@@]12C(=O)N(c3cccc(Br)c3)C(=O)N1[C@H](c1ccc(Cl)cc1)[C@@H]1C(=O)N(C3CCCCC3)C(=O)[C@@H]12 was read as LEDGF integ inh -2, UHRF1 binding -3, TDP2 inh 4, MBD2 DNA inh 0, DDE Tn6 FP inh 4 and DDE Tn7 FP inh -6.
Screening COC(=O)c1sc(S(=O)(=O)N2CC(C)OC(C)C2)c(C(=O)OC)c1C (centres undefined) returned LEDGF integ inh 5, UHRF1 binding -1, TDP2 inh 11, MBD2 DNA inh -1, DDE Tn6 FP inh 2 and DDE Tn7 FP inh -3.
For Cc1cccc2cc(C(c3nnnn3CC3CCCO3)N3CCCc4ccccc43)c(=O)[nH]c12 (centres undefined) the results were LEDGF integ inh -1, UHRF1 binding -1, TDP2 inh -3, MBD2 DNA inh 18*, DDE Tn6 FP inh -1, DDE Tn7 FP inh -2, UHRF1 DNA bind 1 and MBD2 confirm 2.
For CC1=C(C)C(=O)C(N2CCOCC2)=CC1=O the results were LEDGF integ inh -1, UHRF1 binding 1, TDP2 inh -4, MBD2 DNA inh -5, DDE Tn6 FP inh 2 and DDE Tn7 FP inh 0.
Cc1ccc(-n2nc3c(c2NC(=O)c2cccs2)CS(=O)(=O)C3)c(C)c1 was read as LEDGF integ inh -1, UHRF1 binding -2, TDP2 inh -6, MBD2 DNA inh 15*, DDE Tn6 FP inh -7, DDE Tn7 FP inh -9, UHRF1 DNA bind 6 and MBD2 confirm 3.
Screening COc1cc2c(cc1OC)CN(C(=O)CCOc1ccccc1C)CC2 returned LEDGF integ inh -4, UHRF1 binding 1, TDP2 inh 4, MBD2 DNA inh 14*, DDE Tn6 FP inh 2, DDE Tn7 FP inh 6, UHRF1 DNA bind 3 and MBD2 confirm 1.
CCn1c(SCC(=O)NN=Cc2ccc(C(=O)O)cc2)nc2ccccc21 was read as LEDGF integ inh 3, UHRF1 binding 0, TDP2 inh -1, MBD2 DNA inh 1, DDE Tn6 FP inh 3 and DDE Tn7 FP inh 1.
COc1cc(Cl)c(C)cc1NC(=O)CSc1sc2c(O)cc(=O)[nH]c2c1C#N was read as LEDGF integ inh 11, UHRF1 binding 33*, TDP2 inh 0, MBD2 DNA inh 17*, DDE Tn6 FP inh -6, DDE Tn7 FP inh 1, UHRF1 DNA bind 17 and MBD2 confirm 6.
`CC(=O)Nc1sc2c(c1-c1nc3ccccc3s1)CCN(C(C)=O)C2` gave LEDGF integ inh 3, UHRF1 binding -18, TDP2 inh 4, MBD2 DNA inh -5, DDE Tn6 FP inh -2 and DDE Tn7 FP inh 10.
